From the RNAGym collection of RNA variant scans (doi:10.1126/science.aae0568) come the findings set out here.

This sample holds only a part of the variants without activity.

Sequences and labels used below:
B1: tRNA (parent)
chain: GUUCCGUUGGCGUAAUGGUAACGCGUCUCCCUCCUAAGGAGAAGACUGCGGGUUCGAGUCCCGUACGGAACG

The variants in this series derive from B1. Kind of series: yeast fitness relative to wild type (ratio to wild type); higher = fitter; tRNA-Arg(CCU), competitive growth, 37 C, YPD. An outline of the steps: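 Amplicons of the tRNA-Arg(CCU) gene were sequenced, 100-nucleotide paired-end, from the start population and from each end population of a pooled yeast competition. The competition, in six parallel replicates, lasted 24 hours in YPD at 37°C. Fitness relative to wild type was calculated from changes in genotype frequencies. Genotypes had to have ≥ 100 starting reads, and estimates < 0.5 were set to 0.5.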
For GUUCCGUUGGCGUAAUGGUAACGCGUUUCCCUGCUAAGGAGAGGACUGCGGGUUCGGGUCUUGUACGGAACG [C27U C33G A43G A57G C61U C62U], the yeast fitness amounted to 0.509.
As to GUUCCGUUGGCGUAAUGGUAACGCGUUUCCCUUCUUAGGAGAAGACUGCGGGUUCGAGUCCCCUACGGAACG [C27U C33U A36U G63C], the yeast fitness came to 0.541.
With GUUCCGUUGGCGUAAUGGUAACGCGUUUCCCUGCUAAGGAGAGGACUGCGGGUUCGAGUCCCGUACGGAACG [C27U C33G A43G] the figure was not above 0.5.
Consider GUUCCGUUGGCGUAAUGGUAACGCGUUUCCCUACUAAGGAGAAGACUGCGGGUUCGAGUUCGGUACGGAACG [C27U C33A C60U C62G], for which the yeast fitness was not above 0.5.
In the case of GUUCCGUUGGCGUAAUGGUAACGCGUUUCCGUCCUAAGGAGACGACUGGGGCUUCGAGUCCCGUACGGAACG [C27U C31G A43C C49G G52C], the yeast fitness was not above 0.5.
Take GUUCCGUUGGCGUAAUGGUAACGCGUUUCCCUUCUAUGGAGAAGACUGCGAGUUCGAGUCCCGUACGGAGCG [C27U C33U A37U G51A A70G]: the yeast fitness was found to be 0.552.
Regarding GUUCCGUUGGCGUAAUGGUAACGCGUUUCCCUGCUAAGAAGAGGACUGCGGGUUCGGGUCUUGUACGGAACG [C27U C33G G39A A43G A57G C61U C62U], the yeast fitness is not above 0.5.
GUUCCGUUGGCGUAAUGGUAACGCGUUUCCCUCCUAAGGAGAAGUCUGCGGGUUCGAGUCCCGUAUGGAACG [C27U A45U C66U]: the yeast fitness was determined as 0.7.
As for GUUCCGUUGGCGUAAUGGUAACGCGUUUCCAUCCUAAGGAGAAGACUGCGGGUUCGAGUCCCGUACGGCACG [C27U C31A A69C], the yeast fitness is 0.598.
As for GUUCCGUUGGCGUAAUGGUAACGCGUUUCUCUCCUAAGGAGAAGACUGCGGGAUCGAGUCCCGUACGGAACG [C27U C30U U53A], the yeast fitness worked out at 0.62.
Turning to GUUCCGUUGGCGUAAUGGUAACGCGUUUCCCUGCUAAGGAGAGGCCUGCGGGUUAGAGUCCCGUACGGAACG [C27U C33G A43G A45C C55A], the yeast fitness is not above 0.5.
On to GUUCCGUUGGCGUAAUGGUAACGCGUUUCCUUCCUAAGGUGAAGUCUGGGGGUUCGAGUCCCAUACGGAACG [C27U C31U A40U A45U C49G G63A], for which the yeast fitness worked out at 0.589.
Consider GUUCCGUUGGCGUAAUGGUAACGCGUUUGCCUCCUAAGGAGAAGAAUGCGGGUUCGAGUCCCGUACGGAACG [C27U C29G C46A], for which the yeast fitness was found to be 0.539.
With GUUCCGUUGGCGUAAUGGUAACGCGUUUUCCUCCUCAGGAGAAGACUGCGGGUUCGAGUCCCGUACGGAACG [C27U C29U A36C], the yeast fitness was not above 0.5.
As to GUUCCGUUGGCGUAAUGGUAACGCGUUUCCGUCCUAAGGAGAAGACUGCGGGUUCGAGUCCCGUACGGAACG [C27U C31G], the yeast fitness worked out at 0.713.
For GUUCCGUUGGCGUAAUGGUAACGCGUUUCCUUCCUAAGGAGAAGACUGCGGGUUCGAGUCCCGUACGGAACG [C27U C31U], the yeast fitness came out at 1.07.
Regarding GUUCCGUUGGCGUAAUGGUAACGCGUUUCCCUCCUAAGGAGAAGACUGCGGGUUCGAGUCCCGUACGGCACG [C27U A69C], the yeast fitness was 1.01.
For the variant GUUCCGUUGGCGUAAUGGUAACGCGUUUCCCUGCUAAGGAGAGGACUACGGAUUCGAGUCCCGUACGGAACG [C27U C33G A43G G48A G52A], the yeast fitness was not above 0.5.
GUUCCGUUGGCGUAAUGGUAACGCGUUUCCAUCCUAAGGAGAAGACUGCGGGUUCGAGUCCCAUACGGAACG [C27U C31A G63A]: the yeast fitness was not above 0.5.
With GUUCCGUUGGCGUAAUGGUAACGCGUUUCCUUCCUAAGGUGAAGUCUGGGGGUUCGAGUCCCGUCCGGAACG [C27U C31U A40U A45U C49G A65C] the figure was not above 0.5; with GUUCCGUUGGCGUAAUGGUAACGCGUUUUCCUCCUAAGGAGAAGACUGUGGGUUCGAGUCCCGUACGGAACG [C27U C29U C49U], 0.71.
With GUUCCGUUGGCGUAAUGGUAACGCGUUUUCCUCCUAAGGAGAAGACUGGGGGUUCGAGUCCCGUACGGAACG [C27U C29U C49G] the figure was not above 0.5; with GUUCCGUUGGCGUAAUGGUAACGCGUUUCUCUCCUAAGGAGAAGAUUGCGGGUGCGAGUCCCGUACGGAGCG [C27U C30U C46U U54G A70G], 0.655; with GUUCCGUUGGCGUAAUGGUAACGCGUUUUCCUCCUAAGGAGAAGACUGCGGGUUCGAGUCCCGUACGGAACG [C27U C29U], 0.792.
For the variant GUUCCGUUGGCGUAAUGGUAACGCGUUUACCUCCUAAGGAGAAGACUGCGGGUUCGAGUCCCGUACGGAACG [C27U C29A], the yeast fitness stood at 0.737.
Turning to GUUCCGUUGGCGUAAUGGUAACGCGUUUACCUCCUAAGGAGAAGACUGCGGGUUGGAGUCCCGUGCGGAACG [C27U C29A C55G A65G], the yeast fitness was not above 0.5.
As for GUUCCGUUGGCGUAAUGGUAACGCGUUUCCCUCCUAAGGAGAAGACUGCGGGUUCGCGUCCCGUACGGAACG [C27U A57C], the yeast fitness was 0.676.
For the variant GUUCCGUUGGCGUAAUGGUAACGCGUUUCCCUCCUAAGGAGAAGACUGCGGGUUCGUGUCCCGUACGGAACG [C27U A57U], the yeast fitness came out at 0.668.
Consider GUUCCGUUGGCGUAAUGGUAACGCGUUUCCCUCCUAAGGAGAAGACUGCGGGUUCGGGUCCCGUACGGAACG [C27U A57G], for which the yeast fitness is 0.959.
As for GUUCCGUUGGCGUAAUGGUAACGCGUUUCCUUCCUAAGGAGAAGACUGCGCGUUCGAGUCCCGUAAGGAACG [C27U C31U G51C C66A], the yeast fitness is not above 0.5.
Turning to GUUCCGUUGGCGUAAUGGUAACGCGUUUCCCUACUAAGGAGAAGACUGCGGGUUCGAGUCCCGUACGGAACG [C27U C33A], the yeast fitness was 0.618.
As to GUUCCGUUGGCGUAAUGGUAACGCGUUUCUCUCCUAAGGAGAAGACUGCGGGAUCGAGUCCCGUGCGGCACG [C27U C30U U53A A65G A69C], the yeast fitness is not above 0.5.
Regarding GUUCCGUUGGCGUAAUGGUAACGCGUUUCCCUGUUAAGGAGAAGACUGCGGGUUCGAGUCUCGUACACAACG [C27U C33G C34U C61U G67A G68C], the yeast fitness was not above 0.5.
With GUUCCGUUGGCGUAAUGGUAACGCGUUUGCCUCCUAAGGAGAAGACUGCGGGUUUGAGUCCCGUGAGGAACG [C27U C29G C55U A65G C66A] the figure was not above 0.5; with GUUCCGUUGGCGUAAUGGUAACGCGUUUGCCUCCUAAGGAGAAGACUGCGGGUUCGCGUCACGUACGGAACG [C27U C29G A57C C61A], not above 0.5.
For the variant GUUCCGUUGGCGUAAUGGUAACGCGUUUCCUUCCUAAGGAGAAGACUGCGGGUUCGAGUCCCGUACCGAACG [C27U C31U G67C], the yeast fitness was determined as 0.727.
With GUUCCGUUGGCGUAAUGGUAACGCGUUUCUCUCCUAAGGAGAAGACUGCGGGAUCGAGUCCCGUAUGGAACG [C27U C30U U53A C66U] the figure was not above 0.5; with GUUCCGUUGGCGUAAUGGUAACGCGUUUCGCUCCUAAGGGGAAGACUGCGCGUUCGAGUCCCGUACGGAACG [C27U C30G A40G G51C], not above 0.5.
